Results from ChEMBL document CHEMBL2021803, “Antitumor agents. 289. Design, synthesis, and anti-breast cancer activity in vivo of 4-amino-2H-benzo[h]chromen-2-one and 4-amino-7,8,9,10-tetrahydro-2H-benzo[h]chromen-2-one analogues with improved water solubility” (J Nat Prod, 2012).
Converted amounts (≈) assume the structure as drawn. The source made the active and inactive calls. No cut-off for these calls is given here.

How the values were obtained:
DU-145 = assay: Cytotoxicity against human DU145 cells after 72 hrs by SRB assay; assay type: functional, cell-based
[1] = Cytotoxicity against human KBVIN cells after 72 hrs by SRB assay; assay type: functional, cell-based
A549 = assay: Cytotoxicity against human A549 cells after 72 hrs by SRB assay; assay type: functional, cell-based
KB = assay: Cytotoxicity against human KB cells after 72 hrs by SRB assay; assay type: functional, cell-based
SK-BR-3 = assay: Cytotoxicity against human SKBR3 cells after 72 hrs by SRB assay; assay type: functional, cell-based
Mus musculus [2] = assay: Reduction in ductal branching in Brca/p53 mutant mouse mammary gland at 0.1 mg, ip administered daily for 10 days by immunostaining technique; assay type: functional; design: scale not given: the % may be the effect or the level left; conditions: in the assay text read “Carmine alum whole-mount staining” for “immunostaining technique”
Summary of the method: (§1)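 Three-month-old wild-type or Brca1/p53 Cre mutant mice (mixed C57BL/6 × 129/Sv) given 0.1 mg i.p. daily (DMSO stock […] diluted in 40% PEG and 0.9% NaCl at dosing); vehicle controls. Fourth-pair mammary glands whole-mounted, Carnoy's fixed 3 h, Carmine alum stained overnight. Branching points counted in three random areas totaling about 2 mm².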

Mus musculus [3] = assay: Antiproliferative activity of Brca/p53 mutant mouse mammary epithelial cells assessed as reduction in DNA synthesis at 0.1 mg, ip administered daily for 10 days by BrdU-based immunostaining method; assay type: functional
Summary of the method: (§2)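 Three-month-old mice (C57BL/6 × 129/Sv mixed background; wild-type or Brca1/p53 Cre mutant) dosed i.p. daily, 0.1 mg in 10 μL of […] DMSO stock plus 30 μL 40% PEG and 60 μL 0.9% NaCl, made fresh; vehicle controls. Paraffin sections, citrate pH 6.0 microwave retrieval 20 min, anti-BrdU 1:1000, ABC detection; BrdU-positive cells averaged over 15 ducts.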

Mus musculus [4] = assay: Reduction in ductal branching in wild type mouse mammary gland at 0.1 mg, ip administered daily for 10 days by immunostaining technique; assay type: functional, organism-based; design: scale not given: the % may be the effect or the level left; conditions: in vivo, 240 h; summary of the method: as §1
Mus musculus [5] = assay: Reduction in ductal branching in Brca/p53 mutant mouse at 0.1 mg, ip administered daily for 10 days; assay type: functional, organism-based; summary of the method: as §1
Mus musculus [6] = assay: Induction of apoptosis in Brca/p53 mutant mouse mammary gland assessed as increase in perinuclear localization of cleaved caspase-3 at 0.1 mg, ip administered daily for 10 days by immunohistochemical staining method; assay type: functional, organism-based
Summary of the method: (§3)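 Wild-type or Brca1/p53 Cre mutant mice (C57BL/6 × 129/Sv), three months old, dosed i.p. daily with 0.1 mg in DMSO/40% PEG/0.9% NaCl (10:30:60 μL), made fresh; vehicle controls. Mammary glands fixed in 4% paraformaldehyde at 4 °C overnight, paraffin-embedded, cut into 5-μm sections. Retrieval by boiling in citrate pH 6.0, then rabbit polyclonal anti-cleaved caspase-3. Read as percentage of positive cells per duct.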

Mus musculus [7] = assay: Induction of apoptosis in Brca/p53 mutant mouse mammary gland assessed as increase in cytoplasmic localization of cleaved caspase-3 at 0.1 mg, ip administered daily for 10 days by immunohistochemical staining method; assay type: functional, organism-based; summary of the method: as §3
Mus musculus [8] = assay: Induction of apoptosis in Brca/p53 mutant mouse mammary gland assessed as increase in cleaved caspase-3 at 0.1 mg, ip administered daily for 10 days by immunohistochemical staining method relative to vehicle-treated control; assay type: functional; summary of the method: as §3
Mus musculus [9] = assay: Induction of apoptosis in wild type mouse mammary gland assessed as increase in cleaved caspase-3 at 0.1 mg, ip administered daily for 10 days by immunohistochemical staining method relative to vehicle-treated control; assay type: organism-based; conditions: in vivo, 240 h; summary of the method: as §3
[10] = Solubility of the compound in water; assay type: physicochemical
Mus musculus [11] = assay: Antiproliferative activity of wild type mouse mammary epithelial cells assessed as reduction in DNA synthesis at 0.1 mg, ip administered daily for 10 days by BrdU-based immunostaining method; assay type: organism-based, Epithelial cell; conditions: in vivo, 240 h; summary of the method: as §2

| Structure (SMILES) | IC50 (DU-145; du-145) | IC50 ([1]; kbvin) | IC50 (A549; a549) | IC50 (KB; kb) | IC50 (SK-BR-3; sk-br-3) | IC50 (DU-145; Homo sapiens, DU-145, 72 h) | IC50 ([1]; Homo sapiens, KBVIN, 72 h) | IC50 (A549; Homo sapiens, A549, 72 h) | IC50 (KB; Homo sapiens, KB, 72 h) | IC50 (SK-BR-3; Homo sapiens, SK-BR-3, 72 h) | other results |
| --- | --- | --- | --- | --- | --- | --- | --- | --- | --- | --- | --- |
| Nc1ccccc1Nc1cc(=O)oc2c3c(ccc12)CCCC3 [listing 1 of 2 here] | > 10 µM | 7 µM | 8 µM | 7.4 µM | 8.7 µM |  |  |  |  |  |  |
| COc1ccc(Nc2cc(=O)oc3c4c(ccc23)CCCC4)cc1 |  |  |  |  |  | 0.038 µM | 0.046 µM | 0.049 µM | 0.037 µM | 0.064 µM | Activity (Mus musculus [2]): 65%; Activity (Mus musculus [3]; Epithelial cell): inactive; Activity (Mus musculus [4]): 15%; Activity (Mus musculus [5]): Active |
| CN(C)c1ccc(Nc2cc(=O)oc3c4c(ccc23)CCCC4)cc1 [listing 1 of 2 here] |  |  |  |  |  | 0.47 µM | 0.54 µM | 0.54 µM | 0.72 µM | 0.77 µM |  |
| O=c1cc(NC2CCN(Cc3ccccc3)CC2)c2ccc3c(c2o1)CCCC3 [listing 1 of 2 here] |  |  |  |  |  | 5.8 µM | 6.2 µM | 7 µM | 6.5 µM | 7.7 µM |  |
| Nc1cccc(Nc2cc(=O)oc3c4c(ccc23)CCCC4)c1 [listing 1 of 2 here] |  |  |  |  |  | 0.44 µM | 0.47 µM | 0.4 µM | 0.44 µM | 0.48 µM |  |
| Nc1cccc2c(Nc3cc(=O)oc4c3ccc3ccccc34)cccc12 [listing 1 of 2 here] |  |  |  |  |  | 0.15 µM | 0.15 µM | 0.16 µM | 0.16 µM | 0.2 µM |  |
| Nc1ccc(Nc2cc(=O)oc3c4c(ccc23)CCCC4)cc1 [listing 1 of 3 here] |  |  |  |  |  |  |  |  |  |  | Activity (Mus musculus [3]; Epithelial cell): inactive; Activity (Mus musculus [6]): Active; Activity (Mus musculus [7]): Active; Activity (Mus musculus [5]): Active |
| Nc1cccc(Nc2cc(=O)oc3c4c(ccc23)CCCC4)c1 [listing 2 of 2 here] | 0.34 µM | 0.45 µM | 0.5 µM | 0.48 µM | 0.56 µM |  |  |  |  |  |  |
| Nc1cccc(Nc2cc(=O)oc3c2ccc2ccccc23)c1 [listing 1 of 2 here] |  |  |  |  |  | 0.15 µM | 0.16 µM | 0.19 µM | 0.12 µM | 0.15 µM |  |
| CN(C)c1ccc(Nc2cc(=O)oc3c2ccc2ccccc23)cc1 [listing 1 of 2 here] | 0.3 µM | 0.41 µM | 0.59 µM | 0.47 µM | 0.27 µM |  |  |  |  |  |  |
| Nc1ccc(Nc2cc(=O)oc3c2ccc2ccccc23)cc1 [listing 1 of 3 here] | 0.049 µM | 0.047 µM | 0.054 µM | 0.048 µM | 0.053 µM |  |  |  |  |  |  |
| Nc1ccccc1Nc1cc(=O)oc2c3c(ccc12)CCCC3 [listing 2 of 2 here] |  |  |  |  |  | 5 µM | 5.2 µM | 5 µM | 4.9 µM | 5.2 µM |  |
| Nc1ccc(Nc2cc(=O)oc3c4c(ccc23)CCCC4)cc1 [listing 2 of 3 here] |  |  |  |  |  | 0.053 µM | 0.053 µM | 0.058 µM | 0.056 µM | 0.074 µM | Activity (Mus musculus [2]): 70%; fold change (FC) (Mus musculus [8]): 4.5; Activity (Mus musculus [4]): 15%; fold change (FC) (Mus musculus [9]): 4 |
| O=c1cc(NC2CCN(Cc3ccccc3)CC2)c2ccc3ccccc3c2o1 [listing 1 of 2 here] |  | 9.4 µM |  | > 10 µM |  |  |  |  |  |  |  |
| Nc1cccc(Nc2cc(=O)oc3c2ccc2ccccc23)c1 [listing 2 of 2 here] | 0.18 µM | 0.15 µM | 0.15 µM | 0.17 µM | 0.24 µM |  |  |  |  |  |  |
| Nc1ccccc1Nc1cc(=O)oc2c1ccc1ccccc12 [listing 1 of 2 here] |  |  |  |  |  | > 10 µM | > 10 µM | > 10 µM | > 10 µM | > 10 µM |  |
| Nc1ccc(Nc2cc(=O)oc3c2ccc2ccccc23)cc1 [listing 2 of 3 here] |  |  |  |  |  | 0.04 µM | 0.044 µM | 0.055 µM | 0.054 µM | 0.038 µM | Activity (Mus musculus [2]): 69%; Activity (Mus musculus [3]): 81%; fold change (FC) (Mus musculus [8]): 4.8; solubility [10]: 0.0339 mg/mL (≈ 112 µM); Activity (Mus musculus [4]): 15%; fold change (FC) (Mus musculus [9]): 2.1; Activity (Mus musculus [11]): Non-toxic |
| Nc1cccc2c(Nc3cc(=O)oc4c3ccc3ccccc34)cccc12 [listing 2 of 2 here] | 0.18 µM | 0.17 µM | 0.24 µM | 0.21 µM | 0.24 µM |  |  |  |  |  |  |
| CN(C)c1ccc(Nc2cc(=O)oc3c2ccc2ccccc23)cc1 [listing 2 of 2 here] |  |  |  |  |  | 0.36 µM | 0.35 µM | 0.43 µM | 0.6 µM | 0.3 µM |  |
| O=c1cc(NC2CCN(Cc3ccccc3)CC2)c2ccc3ccccc3c2o1 [listing 2 of 2 here] |  |  |  |  |  | > 10 µM | 7.6 µM | > 10 µM | 8.3 µM | > 10 µM |  |
| Nc1ccccc1Nc1cc(=O)oc2c1ccc1ccccc12 [listing 2 of 2 here] | 8.7 µM | 9 µM | 9.1 µM | 8.2 µM | 9.5 µM |  |  |  |  |  |  |
| O=c1cc(NC2CCN(Cc3ccccc3)CC2)c2ccc3c(c2o1)CCCC3 [listing 2 of 2 here] | 8.3 µM | 8.3 µM | > 10 µM | 9.1 µM | 9.3 µM |  |  |  |  |  |  |
| CN(C)c1ccc(Nc2cc(=O)oc3c4c(ccc23)CCCC4)cc1 [listing 2 of 2 here] | 0.33 µM | 0.39 µM | 0.44 µM | 0.38 µM | 0.49 µM |  |  |  |  |  |  |
| Nc1ccc(Nc2cc(=O)oc3c2ccc2ccccc23)cc1 [listing 3 of 3 here] |  |  |  |  |  |  |  |  |  |  | Activity (Mus musculus [6]): Active; Activity (Mus musculus [7]): Active; Activity (Mus musculus [5]): Active |
| Nc1ccc(Nc2cc(=O)oc3c4c(ccc23)CCCC4)cc1 [listing 3 of 3 here] | 0.066 µM | 0.065 µM | 0.062 µM | 0.069 µM | 0.085 µM |  |  |  |  |  |  |
| COc1ccc(Nc2cc(=O)oc3c2ccc2ccccc23)cc1 |  |  |  |  |  | 0.11 µM | 0.13 µM | 0.17 µM | 0.11 µM | 0.13 µM | Activity (Mus musculus [2]): 75%; Activity (Mus musculus [3]): 55%; solubility [10]: 0.00069 mg/mL (≈ 2.17 µM); Activity (Mus musculus [4]): 15%; Activity (Mus musculus [5]): Active; Activity (Mus musculus [11]): Non-toxic |
